Published values pooled from the literature.
Lines come from different studies, so protocols differ.
Mode: inhibitor
MAPK14: Mitogen-activated protein kinase 14 (MAPK14, Homo sapiens, UniProt Q16539)

| SMILES | target | assay | system | setting | inhibition |
| --- | --- | --- | --- | --- | --- |
| CNC(=O)c1cc(Oc2ccc(NC(=O)Nc3ccc(Cl)c(C(F)(F)F)c3)cc2)ccn1 | MAPK14 | enzyme activity | – | 0.3 µM | -9% |
| CC/C(=N\NC(=O)NCc1cccc(O)c1)c1ccc(O)c(C)c1O | MAPK14 | enzyme activity | – | 0.1 µM | -2.8% |
| CCCCNc1ncc2c(-c3ccc(F)cc3)nn(C[C@H]3CC[C@H](N)CC3)c2n1 | MAPK14 | target engagement in cells, chemoproteomics | – | 20 mM | 60.6% |
| CS(=O)(=O)Nc1cccc(-c2csc(NC(=O)CSc3nc4nccnc4c(=O)n3CCc3ccccc3)n2)c1 | MAPK14 | enzyme activity | – | 10 µM | -1% |
| Cc1ccc(Nc2nccc(N(C)c3ccc4c(C)n(C)nc4c3)n2)cc1S(N)(=O)=O | Mitogen-activated protein kinase 14 (MAPK14, Homo sapiens, UniProt Q16539, T106M) | enzyme activity | – | 10 µM | 13% |
| COc1cc2ncnc(Nc3ccc(Oc4ccccc4)cc3C)c2cc1OC | MAPK14 | enzyme activity | – | 1 µM | 3% |
| O=C(CSc1nc2nccnc2c(=O)n1CCc1ccccc1)Nc1nccs1 | MAPK14 | enzyme activity | – | 10 µM | 3% |
| CN(c1ncccc1CNc1nc(Nc2ccc3c(c2)CC(=O)N3)ncc1C(F)(F)F)S(C)(=O)=O | MAPK14 | enzyme activity | – | 1 µM | 0% |
| COc1cc2ncnc(Nc3ccc(Oc4ccccc4)c(C)c3C)c2cc1OC | MAPK14 | enzyme activity | – | 1 µM | -3% |
| CCCS(=O)(=O)Nc1ccc(F)c(C(=O)c2c[nH]c3ncc(-c4ccc(Cl)cc4)cc23)c1F | MAPK14 | enzyme activity | – | 1 µM | < 10% |
| COc1cccc2c(NCc3ccccc3)nc(-n3c(N)nc4ccccc43)nc12 | MAPK14 | target engagement in cells, chemoproteomics | – | 20 mM | 16.5% |
| CCN(CC)CCNC(=O)c1c(C)[nH]c(/C=C2\C(=O)Nc3ccc(F)cc32)c1C | MAPK14 | enzyme activity | – | 10 µM | -1% |
| CN(C)C1CCN(CC#Cc2nn(C3CCCC3)c3nc(NCc4ccccc4)ncc23)C1 (stereo not drawn) | MAPK14 | enzyme activity, FRET | – | 1 µM | 3% |
| CN1CC(Oc2cnc(C#N)cc2-c2ccn3nc(NC(=O)C4CC4)cc3c2)C1 | MAPK14 | enzyme activity | – | 1 µM | -19% |
| CNc1cc(Oc2cc(C(=O)Nc3cc(N4CCN(C)CC4)cc(C(F)(F)F)c3)ccc2C)ncn1 | MAPK14 | target engagement in cells, chemoproteomics | Huh-7 | 1 µM | -29% |
